Reference: the array DNA melting data of Ke et al. (doi:10.1101/2024.01.08.574731)

Tests used:
[1] = melting temperature; fluorescence melt of hairpins on a sequencing array, two-state fit, raised by 9.35 °C to match UV melts; details: sodium 0.088 M
How it was run: (§1)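 To match UV melts, fitted temperatures were raised by 9.35 °C. These fits were bootstrapped two-state models that gave melting temperature and folding enthalpy, combined by inverse variance over four replicates. The input was normalised Cy3 fluorescence of library hairpins with annealed Cy3 and quencher oligos on a sequenced MiSeq flow cell, imaged in 50 mM Na-HEPES pH 8.0, 25 mM NaCl in 2.5 °C steps up to 60 °C.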

[2] = folding enthalpy; higher = less favourable; fluorescence melt of hairpins on a sequencing array, two-state fit; details: sodium 0.088 M
How it was run: as §1

Sequence	Tm [1]	folding enthalpy [2]
GCCAGCGAAAGCTCCGGC ((((((....)))..)))	44.5 °C	-19.9 kcal/mol
GGCGTGCCGAAAGGCGCC (((..(((....))))))	59.8 °C	-11.5 kcal/mol
GCCGATGGAAACATCAGC ((.((((....)))).))	41.5 °C	-24.5 kcal/mol
GATTTGCGAAAGCACATC (((.(((....))).)))	43.9 °C	-19.9 kcal/mol
GATCGCCGAAAGGCATC (((.(((....))))))	37.6 °C	-9.53 kcal/mol
GCCCTTGCGAAAGCAGGC (((..(((....))))))	43.8 °C	-14.7 kcal/mol
GCCCTACCGAAAGGTGGC (((..(((....))))))	49 °C	-20.8 kcal/mol
GTGGCCGAAAGGCAACAC ((((((....)))..)))	55.5 °C	-13.3 kcal/mol
GCGATGCGAAAGCCTAGC ((.(.((....)).).))	45 °C	-21.8 kcal/mol
GCTGTGGAAACACAGC ((((((....))))))	68.7 °C	-37.4 kcal/mol
GTAGTCGAAAGACTTTAC ((((((....)))..)))	29.5 °C	-13.7 kcal/mol
GATCAGGGTTCTGATC ((((((....))))))	50.8 °C	-42.1 kcal/mol
GCAGGCGAAAGCCTCTGC ((((((....)))..)))	46.7 °C	-12 kcal/mol
GTCAGCGAAAGCTTAGAC ((((((....)))..)))	40 °C	-15.3 kcal/mol
GCTGAGGGAAACTTCGGC ((.((.(....).)).))	33.8 °C	-29 kcal/mol
GCATGCGGAAACACACGC ((.((.(....).)).))	30.4 °C	-10.2 kcal/mol
GCGGGATTCCGC ((((....))))	59.1 °C	-20.5 kcal/mol
GCCCTTGGAAACAAAGGC (((.(((....))).)))	35.3 °C	-28.2 kcal/mol
GTACAGGAAACTGTAC ((((((....))))))	52.4 °C	-41.6 kcal/mol
GAGCCCCGAAAGGGTCTC (((.(((....))).)))	57.1 °C	-32.9 kcal/mol
GACAGTACGAAAGTAGTC (((..(((....))))))	31.1 °C	-16.2 kcal/mol
GTTACCGAAAGGTGAAC ((((((....))).)))	39.9 °C	-14.8 kcal/mol
GAGGAAGCGAAAGCTCTC (((..(((....))))))	35.4 °C	-13.7 kcal/mol

Sequence	Tm [1]	folding enthalpy [2]
GGGCGCACGAAAGTGCCC (((..(((....))))))	57 °C	-12.1 kcal/mol
GCATCGCGAAAGCGTCGC ((..(((....)))..))	42.1 °C	-11.5 kcal/mol
GGATCCGAAAGGACATCC ((((((....)))..)))	37.2 °C	-17.6 kcal/mol
GATCTGTTGGCAGATC ((((((....))))))	54.2 °C	-40.3 kcal/mol
GATCTTGGTGAAGATC ((((((....))))))	45.4 °C	-27.2 kcal/mol
GCCGAGCGAAAGCTGTGC ((..(((....)))..))	41.2 °C	-15.2 kcal/mol
CAGTAGAAATACTG (((((....)))))	38.6 °C	-15.3 kcal/mol
GCAATTGAAAAATTGC ((((((....))))))	53.4 °C	-32 kcal/mol
GATCAGAATCCTGATC ((((((....))))))	46.9 °C	-31 kcal/mol
GCGCTTCGAAAGAATCGC (((.(((....))).)))	51.8 °C	-41.3 kcal/mol
GATCTCCCTGGAGATC ((((((....))))))	59.4 °C	-43.7 kcal/mol
GAGACCGAAAGGTACCTC ((((((....)))..)))	30.7 °C	-11.9 kcal/mol
GGTACCGAAAGGTTGACC ((((((....)))..)))	36 °C	-16.9 kcal/mol
GTCTAGCCGAAAGGCGAC (((..(((....))))))	43.1 °C	-10.8 kcal/mol
GTTTCGGGAAACCAAAAC ((((.((....)).))))	35.1 °C	-19.6 kcal/mol
GCGTACGGAAACGTGCGC (((.(((....))).)))	64.6 °C	-54.1 kcal/mol
GCCGCGCGAAAGCGATGC ((..(((....)))..))	45.3 °C	-15.2 kcal/mol
GCTCGCGAAAGCGTAGC ((((((....))).)))	61.9 °C	-19 kcal/mol
GGAACTGCGAAAGCATCC (((..(((....))))))	24.6 °C	-6.59 kcal/mol
GACACGGGAAACCATGTC ((((.((....)).))))	39.9 °C	-32.9 kcal/mol
GCGGCAACCCGC ((((....))))	51.9 °C	-24.7 kcal/mol
GCCACGCGAAAGCTTAGC ((.(.((....)).).))	30.1 °C	-6.78 kcal/mol
GGCTGAGGAAACTCAGTC (.(((((....))))).)	51.3 °C	-41.6 kcal/mol

Sequence	Tm [1]	folding enthalpy [2]
GATCACAAGTGTGATC ((((((....))))))	56.4 °C	-39 kcal/mol
GAGTATGAAAATACTC ((((((....))))))	50.3 °C	-36.5 kcal/mol
GAATCCGGAAACGGACTC ((.((((....)))).))	36.2 °C	-17.9 kcal/mol
GGTAAGCGAAAGCTCACC (((.(((....))).)))	46.9 °C	-25.5 kcal/mol
GTTAATGAAAATTAAC ((((((....))))))	40.1 °C	-25.9 kcal/mol
GCTCAGCGAAAGCTCTGC ((..(((....)))..))	28.8 °C	-13.4 kcal/mol
GTTGTAGGAAACTACGAC ((.((((....)))).))	45.8 °C	-26 kcal/mol
GCTTGGCGAAAGCGATGC ((.(.((....)).).))	45 °C	-14.3 kcal/mol
GGGATCGGAAACAATCCC (((((.(....).)))))	40.6 °C	-30.9 kcal/mol
GATCTGCTCACAGATC ((((((....))))))	51.6 °C	-36.9 kcal/mol
GGGGTACGAAAGTAGCCC (((.(((....))).)))	67.7 °C	-42.7 kcal/mol
GCGGCCGAAAGGCCTCGC ((((((....)))..)))	56.2 °C	-12.5 kcal/mol
GCATGGCGAAAGCCGGGC ((..(((....)))..))	60.4 °C	-17.7 kcal/mol
GATCGACGATCGATC ((((((...))))))	49.2 °C	-20.6 kcal/mol
GGTGAGCGAAAGCTTACC (((.(((....))).)))	59.3 °C	-26.7 kcal/mol
GCGTTACCGAAAGGTCGC (((..(((....))))))	51.1 °C	-25.3 kcal/mol
GAGCGCGAAAGCGTGCTC ((((((....)))..)))	56.4 °C	-17.1 kcal/mol
GCTATCGAAAGATATAGC ((((((....)))..)))	36.1 °C	-25.1 kcal/mol
GAGACCGAAAGGTTTCTC ((((((....)))..)))	50.6 °C	-22.5 kcal/mol
GATCTTGTCGAAGATC ((((((....))))))	46.4 °C	-27.4 kcal/mol
GAGGCAGGAAACCGCCTC (((((.(....).)))))	54.9 °C	-33.2 kcal/mol
GATGCCGAAAGGCCTATC ((((((....)))..)))	24 °C	-6.67 kcal/mol
GGTAAGCGAAAGCTAACC (((.(((....))).)))	50.1 °C	-33.4 kcal/mol
